# Screening results: PubChem BioAssay, The Scripps Research Institute Molecular Screening Center
# OX1R antag-1 = blocks the human orexin 1 receptor; O43613; OX1R-expressing cells, FRET antagonist read-out; inhibition, % at 6.6 µM; actives 1.8% (n = 330,000); AID 485270; in the data active = inhibition mostly above about 38%, no sharp cut-off; inactive = mostly below about 40%;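 note: 0% = agonist challenge alone and 100% = reference antagonist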
# GalR3 antag = blocks the human galanin receptor 3; O60755; AID 651719; actives 0.44% (n = 360,000); HEK293 GalR3-CNG cAMP membrane potential fluorescence; galR3 body fused to GalR1 C-terminus; inhibition, % at 3 µM;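 active = inhibition above the screen-wide average plus 3 SD, cut at about 13% in these data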;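 note: forskolin and galanin both at EC90 stimulate the cells; cAMP rise reported by CNG channel membrane potential dye signal; 0% = forskolin plus galanin with DMSO and 100% = forskolin alone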
# Target sequence (O60755 1-299 limits assumed): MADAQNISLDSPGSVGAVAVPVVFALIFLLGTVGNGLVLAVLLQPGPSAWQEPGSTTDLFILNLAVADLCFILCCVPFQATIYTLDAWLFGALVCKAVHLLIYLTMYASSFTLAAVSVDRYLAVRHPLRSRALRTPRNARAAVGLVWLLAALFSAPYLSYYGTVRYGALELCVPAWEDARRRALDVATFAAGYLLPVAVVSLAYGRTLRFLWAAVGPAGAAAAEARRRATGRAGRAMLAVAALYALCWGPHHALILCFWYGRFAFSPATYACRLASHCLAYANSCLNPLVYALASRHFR
# TAAR1 agonist = human TAAR1 agonism; Q96RJ0; CHO RD-HGA16 TAAR1, Fluo-8 calcium fluorescence; vehicle wells 0%, saturating PEA agonist 100%; activation, % at 3 µM; actives 0.99% (n = 360,000); AID 624467;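 active = activation above the mean activation of all test compounds in the run plus 3 SD, cut at about 38% in these data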
#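 Signal – calcium-sensitive Fluo-8 signal, excitation 470-495, emission 515-575 nm · System – RD-HGA16 (CHO) cells co-expressing Gα16 and hTAAR1 · Incubation – 17-24 h seeding, 75 min 37 °C dye, 30 min RT · Compound dosing – 3 µM single concentration · Repeats – no replicates (n 1)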
# TAAR1 antagonist = human TAAR1 antagonism. Q96RJ0. CHO RD-HGA16 TAAR1, Fluo-8 calcium fluorescence, antagonist. inhibition, % at 3 µM. actives 1.5% (n = 360,000). AID 624466;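 active = inhibition above a per-plate cutoff, the mean inhibition of test compounds on that plate plus 3 SD, cut at about 49% in these data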;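 note: 0% = DMSO plus EC80 beta-PEA response and 100% = DMSO alone without agonist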
#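 Test system: RD-HGA16 CHO cells with stable hTAAR1 and Gα16 / Probe or stimulus: EC80 β-phenethylamine stimulus / Times: seeding 17-24 h prior, 75-min 37 °C, 30-min RT dye loading / Detection: Fluo-8 calcium-sensitive fluorescence / Read-out basis: % inhibition scaled between DMSO and EC80 PEA controls / Repeats: singlicate, one well per test compound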
# CHO parental Ca = counter-screen for OX1R antagonists: effect in parental CHO cells | parental CHO-K1, ATP-induced calcium, Fluo-8 fluorescence | actives 0.63% (n = 330,000) | inhibition, % at 5.6 µM;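 active = inhibition above that plate's mean sample inhibition plus 3 SD, cut at about 26% in these data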;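 note: 0% = ATP-challenged DMSO wells and 100% = DMSO wells without ATP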
#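 Material – parental CHO cells · Reagent – ATP stimulus · Compound – single nominal dose of 5.6 µM per compound · Detection – Fluo-8 fluorescence · Read-out basis – percent inhibition of calcium signal · Controls – ATP-challenged DMSO wells low, unchallenged DMSO wells high · Repeats – no replicates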
# OX1R antag-2 = antagonists of human orexin 1 receptor | O43613 | CHO/OX1R cells, Fluo-8 calcium fluorescence, orexin A | inhibition, % at 5 µM | actives 0.43% (n = 330,000);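 active = inhibition above its plate's threshold, mean inhibition of all tested compounds on the plate plus 3 SD, cut at about 37% in these data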;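 note: 0% = orexin A challenge wells and 100% = SB-334867-A antagonist wells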
# nonsel antag count = nonselective antagonism, TAAR1 counter-screen | actives 77% (n = 2,400) | inhibition, % at 3 µM | shares compounds with TAAR1 antagonist | counterscreen cell line, calcium fluorescence, antagonist mode; in the data active = inhibition above about 22%;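 note: CHO-Ga16 host cells stimulated with ATP at an EC80 level; 0% = agonist EC80 plus vehicle and 100% = vehicle without agonist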
# TAAR1 ant conf = confirmation of human TAAR1 antagonists; shares compounds with TAAR1 antagonist; TAAR1-expressing cells, fluorescence antagonist read-out; inhibition, % at 3 µM; actives 40% (n = 2,400); AID 651785; in the data active = inhibition above about 49%;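 note: CHO-Ga16 host cells challenged with agonist PEA near its EC80; 0% = agonist at EC80 plus vehicle and 100% = vehicle with no agonist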
# Ga16 ag counter = counter-screen for TAAR1 antagonists: nonselective Ga16 agonists | shares compounds with TAAR1 antagonist | Ga16-expressing cells, calcium fluorescence, agonist counterscreen | activation, % at 3 µM | actives 18% (n = 2,400); in the data active = activation above about 12%;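 note: 0% = vehicle wells and 100% = saturating stimulus response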
# TAAR1 ag count = TAAR1 agonism, antagonist counter-screen; hTAAR1 cell line, fluorescence activation, agonist mode; actives 2% (n = 2,400); shares compounds with TAAR1 antagonist; activation, % at 3 µM; in the data active = activation above about 37%;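 note: CHO cells stably expressing TAAR1 with calcium dye readout; 0% = DMSO vehicle and 100% = full agonist response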
# Starred values were filed as active, the others as inactive; · = not tested or not shown. A selection: hits, their analogues and other compounds. The true share with any hit is near 4.2%.
SMILES,OX1R antag-1,GalR3 antag,TAAR1 agonist,TAAR1 antagonist,CHO parental Ca,OX1R antag-2,nonsel antag count,TAAR1 ant conf,Ga16 ag counter,TAAR1 ag count
O=C(CC12CC3CC(CC(C3)C1)C2)Nc1nncs1,7,-3,4,-12,-11,-27,·,·,·,·
Cn1cc(CN2CCCC(CO)(Cc3ccccc3)C2)c2ccccc21 (stereo not drawn),25,-10,6,-11,-24,-23,·,·,·,·
CCOC(=O)[C@@H](C)NS(=O)(=O)N(Cc1ccccc1)[C@H](C(=O)OC)C(C)C,10,0,2,7,-15,-10,·,·,·,·
c1ccc(-c2ccc(CN3CCN(c4ncccn4)CC3)cc2)cc1,17,-4,13,-1,-12,-32,·,·,·,·
O=C(CCCn1nnnc1CN1CCOCC1)N1CCN(c2ccccc2F)CC1,10,0,1,4,7,5,·,·,·,·
COc1ccc(-c2coc3c(C(=O)Nc4cccc(C(C)=O)c4)cccc23)c(C)c1,·,-5,1,57*,·,·,31*,31,1,-1
Cc1ccc(OCC(=O)Nc2sc3c(c2C#N)CCC3)cc1C,38,-2,8,42,-4,-10,·,·,·,·
O=C(N[C@H](C(=O)N1CCC[C@H]1C(=O)NCCc1ccccc1Cl)C1CCCCC1)c1ccc(Cl)c(Cl)c1,·,-8,4,-1,·,·,·,·,·,·
COc1ccc(NC(=O)CN2CCN(c3ccc(F)cc3)CC2)cc1,-3,-13,-1,-17,-7,-21,·,·,·,·
Cc1ccc([C@H]2C(C(=O)O)=CC[C@@H](c3ccc(Cl)cc3)N2S(=O)(=O)c2ccc(C)cc2)cc1,39*,-4,6,66*,-6,37,11,46,2,1
Cc1cc(C)nc(Nc2nc(C(N)Cc3ccccc3)cs2)n1 (stereo not drawn),·,-8,9,-2,·,·,·,·,·,·
O=C(COc1ccccc1Cl)Nc1nc(-c2ccncc2)cs1,4,-5,17,64*,-13,12,43*,58*,13*,12
COc1ccc(OC)c(CN2CCCC(C(=O)N3CCCCC3)C2)c1 (stereo not drawn),6,-5,-3,106*,-7,-22,12,1,1,7
Cc1sc2ncnc(N3CCC(C(=O)NNC(=O)COc4ccc(Br)cc4)CC3)c2c1C,63*,-2,20,76*,-12,0,42*,53*,12*,21
COc1cc(/C=C2\SC(=S)N(CCC(=O)Nc3cccc(O)c3)C2=O)cc(OC)c1OC,7,-1,14,88*,-11,-9,36*,58*,11,11
CC(C)(C)OC(=O)N1CCC(NC(=O)c2nc[nH]c2C(=O)NCC(=O)OCc2ccccc2)CC1,12,-2,25,70*,-4,-1,31*,59*,11,14
COc1ccc(CCNC(=O)C(=O)NCC2CCCN2S(=O)(=O)c2ccc(OC)cc2)cc1 (stereo not drawn),33,-3,18,74*,5,-14,29*,57*,14*,19
COc1cccc(N/C(N)=N/c2nc(CSc3ccccn3)cc(=O)[nH]2)c1,16,·,·,·,-18,-25,·,·,·,·
CC(C(=O)Nc1nc(-c2ccc(F)cc2)cs1)N1C(=O)C2CC=CCC2C1=O (stereo not drawn),27,-3,19,78*,6,4,40*,65*,12*,12
N#C/C(=C\c1cc2ccccc2nc1N1CCOCC1)C(=O)Nc1ccc(N2CCOCC2)cc1,22,0,13,59*,-6,-27,30*,46,9,6
